The source of these data is ChEMBL document CHEMBL1124161, “4-Hydroxy-3-quinolinecarboxamides with antiarthritic and analgesic activities” (J Med Chem, 1988).

The source made the active and inactive calls. No cut-off for these calls is given here.

Assay [1] concerns the target T1, Polyunsaturated fatty acid 5-lipoxygenase (Rattus norvegicus, UniProt P12527).
T1 sequence (P12527 whole entry): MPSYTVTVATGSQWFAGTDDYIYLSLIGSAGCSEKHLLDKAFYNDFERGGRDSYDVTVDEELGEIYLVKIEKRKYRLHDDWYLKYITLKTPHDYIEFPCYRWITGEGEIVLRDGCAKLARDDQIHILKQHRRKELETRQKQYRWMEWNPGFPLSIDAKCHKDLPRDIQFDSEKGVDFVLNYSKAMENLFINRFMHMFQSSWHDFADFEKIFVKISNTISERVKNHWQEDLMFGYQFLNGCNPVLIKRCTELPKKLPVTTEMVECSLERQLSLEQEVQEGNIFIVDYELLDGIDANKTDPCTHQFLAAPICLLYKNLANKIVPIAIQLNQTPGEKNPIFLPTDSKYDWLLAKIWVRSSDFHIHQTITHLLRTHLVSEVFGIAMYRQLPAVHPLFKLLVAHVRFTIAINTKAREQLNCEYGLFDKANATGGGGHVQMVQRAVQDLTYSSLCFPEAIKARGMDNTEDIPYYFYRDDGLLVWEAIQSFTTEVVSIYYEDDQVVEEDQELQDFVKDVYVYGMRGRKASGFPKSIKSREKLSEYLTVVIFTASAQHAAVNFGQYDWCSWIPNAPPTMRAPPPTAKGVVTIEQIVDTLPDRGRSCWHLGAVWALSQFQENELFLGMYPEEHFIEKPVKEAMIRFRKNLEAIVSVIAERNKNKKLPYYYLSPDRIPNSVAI
Kind of assay: Inhibition of 5-lipoxygenase from rat peritoneal neutrophils in vitro.

Assay [2] has as its system Rattus norvegicus. Kind of assay: Antiinflammatory activity against carrageenan-induced foot edema in rat after peroral administration calculated from at least four doses.
Assay [3] concerns Rattus norvegicus. Kind of assay: Anti-arthritis activity against adjuvant-induced arthritis in rats after peroral administration. The assay is classed as functional. The note with it: Rattus norvegicus, po; read-out: ED50. The method in brief: (§1)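 Groups of five male Lewis rats, 40–50 days old, given intraplantar injection in right hind paw of 0.6 mg Mycobacterium butyricum in 0.1 mL Bayol 55. Drug given in food from adjuvant day to day 17. Injected and noninjected hind paw volumes measured day 17 against normal controls. ED50 by least-squares curve fitting or Litchfield–Wilcoxon probit.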

Another assay has as its target T2, Cyclooxygenase (Bos taurus, UniProt O62664+O62698).
T2 sequence (O62664 whole entry): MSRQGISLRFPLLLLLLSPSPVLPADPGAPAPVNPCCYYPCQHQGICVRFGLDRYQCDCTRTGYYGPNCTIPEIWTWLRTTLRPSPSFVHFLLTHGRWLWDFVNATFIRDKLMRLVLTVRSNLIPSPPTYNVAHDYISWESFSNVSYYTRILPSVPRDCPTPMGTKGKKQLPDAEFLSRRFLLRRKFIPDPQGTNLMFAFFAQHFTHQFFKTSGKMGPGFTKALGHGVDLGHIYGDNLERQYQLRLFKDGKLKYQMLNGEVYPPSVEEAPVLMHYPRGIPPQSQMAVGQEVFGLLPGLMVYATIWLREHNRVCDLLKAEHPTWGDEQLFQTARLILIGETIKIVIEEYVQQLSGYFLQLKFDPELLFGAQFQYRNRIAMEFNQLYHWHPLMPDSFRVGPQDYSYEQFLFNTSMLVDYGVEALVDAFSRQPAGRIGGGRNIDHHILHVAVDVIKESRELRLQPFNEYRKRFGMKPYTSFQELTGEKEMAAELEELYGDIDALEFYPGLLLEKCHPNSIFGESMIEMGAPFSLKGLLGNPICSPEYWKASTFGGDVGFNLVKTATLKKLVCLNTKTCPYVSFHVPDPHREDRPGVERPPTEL
T2 sequence (O62698 whole entry): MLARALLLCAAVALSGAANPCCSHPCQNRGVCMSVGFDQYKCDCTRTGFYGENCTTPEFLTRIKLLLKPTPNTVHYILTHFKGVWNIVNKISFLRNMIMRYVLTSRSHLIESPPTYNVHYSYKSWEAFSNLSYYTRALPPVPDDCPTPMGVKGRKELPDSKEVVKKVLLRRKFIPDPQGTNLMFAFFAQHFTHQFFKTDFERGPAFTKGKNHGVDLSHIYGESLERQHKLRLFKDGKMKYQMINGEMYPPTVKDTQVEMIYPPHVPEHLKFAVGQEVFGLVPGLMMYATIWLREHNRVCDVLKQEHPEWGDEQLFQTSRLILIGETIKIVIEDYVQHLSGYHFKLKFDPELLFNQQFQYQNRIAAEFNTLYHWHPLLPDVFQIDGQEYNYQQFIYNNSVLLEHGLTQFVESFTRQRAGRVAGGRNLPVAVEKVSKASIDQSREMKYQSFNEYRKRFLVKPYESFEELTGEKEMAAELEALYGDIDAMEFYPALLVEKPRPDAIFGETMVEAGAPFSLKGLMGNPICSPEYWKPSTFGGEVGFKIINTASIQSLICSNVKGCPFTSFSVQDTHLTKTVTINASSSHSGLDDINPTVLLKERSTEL
Kind of assay: Inhibition of bovine Prostaglandin G/H synthase in seminal vesicle microsomes in vitro.

The subject of assay [4] is Mus musculus. Kind of assay: Analgesic activity against acetic acid induced writhing test in mouse after peroral administration. Format: functional.
Assay [5] concerns Rattus norvegicus. As to the kind of experiment: (§2) Ulcerogenic effect against gastric ulcer in rat after oral administration. Format: functional. The note with it: Stomach. The gist of the method: (§3)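 Groups of eight female rats (120–150 g), fasted 24 h, dosed orally; killed 7 h later and stomachs scored. Ulceration index = (mean ulcer degree × rats with ulcers / number of rats) × 100, ulcers being scores above 0.5. ED100 (index 100, max 300) read graphically.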

Assay [6] has as its system Rattus norvegicus. Kind of assay: Ulcerogenic effect against intestinal ulcer in rats after oral administration. Format: functional. The method in brief:
(§4)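 Nonfasted male rats (150–180 g) killed 24 h after oral dosing, and intestinal ulcers scored. Ulceration index = (mean degree × rats with ulcers / rats) × 100. ED100 (index 100) determined graphically.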

Assay [7] deals with Rattus norvegicus. As to the kind of experiment: Ulcerogenic effect against gastric ulcer in rats after oral administration. Format: functional, Stomach. The gist of the method:
as §3

Assay [8] has as its system Mus musculus. Kind of assay: Analgesic activity against acetic acid induced writhing test in mouse after peroral administration (treatment was 6 hr before testing). Format: functional. The note with it: po. The method in brief: (§5)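 Groups of 10 female mice (20–22 g), fasted 7 h, dosed orally 6 h before ip injection of 0.2 mL 1% aqueous acetic acid. Stretching and writhing movements counted from minute 5 to 20 after irritant. ED50 evaluated graphically or by computerized least-squares curve fitting.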
(In writhing tests, fewer writhes than in controls are read as antinociception.)

Assay [9] concerns Rattus norvegicus. Kind of assay: Antiinflammatory activity against carrageenan-induced foot edema in rat after peroral administration. Format: functional. The note with it: po. The method in brief: (§6)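 Groups of eight male Sprague-Dawley rats (150–180 g) dosed orally at the time of subplantar injection of 0.5 mg carrageenin. Paw volume difference measured before and 5 h after injection. Expressed as ED40, estimated graphically or by Litchfield–Wilcoxon probit analysis.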
Background: Carrageenan injected into the paw causes an acute inflammation.

In assay [10] the test system is Rattus norvegicus. As to the kind of experiment: Antiarthritis activity against adjuvant-induced arthritis in rats after peroral administration; range is (1.9-5.3). Particulars: po. The assay is classed as functional. The method in brief:
as §1

The subject of assay [11] is Rattus norvegicus. Kind of assay: Antiinflammatory activity against carrageenan-induced foot edema in rat. The assay is classed as functional. The gist of the method: as §6
The species entered for assay [12] is Rattus norvegicus. Kind of assay: Antiarthritis activity against adjuvant-induced arthritis in rats. Format: functional. The gist of the method:
as §1

The test system of assay [13] is Rattus norvegicus. As to the kind of experiment: Ulcerogenic effect after oral administration (gastric ulcer). Format: functional. The gist of the method: as §3
The subject of assay [14] is Rattus norvegicus. As to the kind of experiment: Ulcerogenic effect after oral administration (intestinal ulcer). The assay is classed as functional. The method in brief:
as §4

Assay [15] deals with Mus musculus. Kind of assay: Analgesic activity against acetic acid induced writhing test in mouse after peroral administration, treatment 6 hr before testing. The assay is classed as functional. The note with it: po. The gist of the method:
as §5

The subject of assay [16] is Mus musculus. Kind of assay: Analgesic activity against acetic acid induced writhing test in mouse administered peroral dose of 25 mg/kg; IA=Inactive. Format: functional, organism-based. Details: dose 25 mg/kg. The method in brief: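 Female mice (20–22 g), groups of 10, fasted 7 h; drug given orally 30 min before intraperitoneal injection of 0.2 mL 1% aqueous acetic acid. Stretching/writhing movements counted from minute 5 to 20 after irritant.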

Assay [17] concerns Rattus norvegicus. As to the kind of experiment: Antiinflammatory activity against carrageenan-induced foot edema in rat after oral administration of 25 mg/kg; IA=Inactive. Format: functional, organism-based. Also noted: dose 25 mg/kg.
The test system of assay [18] is Rattus norvegicus. As to the kind of experiment: Antiinflammatory activity against carrageenan-induced foot edema in rat after peroral administration calculated from 4 doses. Format: functional. Particulars: po. The method in brief:
as §6

Assay [19] concerns Rattus norvegicus. The description is as §2. The assay is classed as functional, Stomach. The method in brief:
as §3

In assay [20] the test system is Rattus norvegicus. As to the kind of experiment: Ulcerogenic effect against intestinal ulcer in rats after oral administration of 500 mg/kg; IA=Inactive. Format: functional, organism-based. Details: dose 500 mg/kg. The method in brief:
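Nonfasted male rats (150–180 g) killed 24 h after oral dosing; intestinal ulcers scored and ulceration index computed from mean ulcer degree times fraction of rats with ulcers ×100; ED100 (index 100) determined graphically.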

Assay [21] concerns Mus musculus. Kind of assay: Analgesic activity against acetic acid induced writhing test in mouse after peroral administration; range is (3.2-7.9). Format: functional. Particulars: po.
For assay [22], the system named is Rattus norvegicus. As to the kind of experiment: Antiinflammatory activity against carrageenan-induced foot edema in rat after peroral administration of 25 mg/kg; IA means Inactive. The assay is classed as functional, organism-based. Also noted: dose 25 mg/kg.
[23] abbreviates: Mus musculus, po, read-out: ED50.

In general, IC50 refers to the concentration that gives 50% inhibition. Higher therefore signals weaker potency. Broadly, the ED50 is the midpoint of the dose-response relation.

Consider `O=C(Nc1nccs1)c1c(C(F)(F)F)nc2c(C(F)(F)F)cccc2c1O`, for which the results for the IC50 (in assay [1]; at Cyclooxygenase) were 3 µM and 0.4 µM, respectively. For the same compound, in the assay on Rattus norvegicus [2], the ED40 is 3.5 mg/kg. For the same compound, the ED50 in the assay on Rattus norvegicus [3] came out at 3.8 mg/kg; in the assay with Mus musculus [4], 0.5 mg/kg; in the assay on Mus musculus [4] (setting [23]) it was 0.5 mg/kg. In addition, in the assay on Rattus norvegicus [5], the ED100 is 15 mg/kg.

As to `CC[C@H](N)c1nc2c(C(F)(F)F)cccc2c(O)c1C(=O)Nc1nccs1`, the IC50 worked out at 18 µM in assay [1] and 1.4 µM on Cyclooxygenase. Also, the ED100 with Rattus norvegicus [6] is more than 100 mg/kg; with Rattus norvegicus [7] it was 80 mg/kg. In addition, the ED50 with Rattus norvegicus [3] was 5 mg/kg; with Mus musculus [8] it was 30 mg/kg; in the assay on Mus musculus [4] (setting [23]) it was 35 mg/kg; in the assay with Rattus norvegicus [10], 3.1 mg/kg. For the same compound, the ED40 in the assay with Rattus norvegicus [9] is 10 mg/kg.

As to `CCC(=O)N[C@@H](CC)c1nc2c(C(F)(F)F)cccc2c(O)c1C(=O)Nc1nccs1`, the figures for the IC50 (in assay [1]; against Cyclooxygenase) were 2 µM and 0.4 µM, respectively. Also, the ED40 in the assay with Rattus norvegicus [11] is more than 100 mg/kg. In addition, the ED50 worked out at 3.5 mg/kg in the assay listed under Rattus norvegicus [12], 3 mg/kg in the assay with Rattus norvegicus [3], 4 mg/kg with Mus musculus [15] and 20 mg/kg in the assay with Mus musculus [4] (setting [23]). Also, the values for the ED100 with Rattus norvegicus [13] and with Rattus norvegicus [14] were more than 300 mg/kg and more than 100 mg/kg, respectively.

For `C=Cc1nc2c(C(F)(F)F)cccc2c(O)c1C(=O)Nc1nccs1`, the ED50 entry with Mus musculus [16] and in the assay on Rattus norvegicus [17] was “inactive” in each case.

On to `O=C(Nc1nccs1)c1cnc2c(C(F)(F)F)cccc2c1O`, for which the half-maximal inhibitory concentration (IC50) in assay [1] was 35 µM; at Cyclooxygenase it was 2.8 µM. Further, in the assay with Rattus norvegicus [18], the ED40 was more than 100 mg/kg. The compound further had an ED100 in the assay with Rattus norvegicus [19] of more than 500 mg/kg. Besides, the ED100 result in the assay on Rattus norvegicus [20] is “inactive”. Besides, the median effective dose (ED50) in the assay on Mus musculus [21] and in the assay with Mus musculus [4] (setting [23]) was 5 mg/kg each time.

For `COCc1nc2c(C(F)(F)F)cccc2c(O)c1C(=O)Nc1nccs1`, the ED50 result in the assay with Rattus norvegicus [22] is “inactive”. For the same compound, the 50% effective dose (ED50) in the assay on Mus musculus [4] (setting [23]) is 25 mg/kg.
